From ChEMBL document CHEMBL1128358, “Synthesis of novel imidazobenzodiazepines as probes of the pharmacophore for "diazepam-insensitive" GABAA receptors” (J Med Chem, 1995)

Tests used:
[1] = biological target: GABA-A receptor; anion channel; test: Binding affinity against Diazepam insensitive (DI) Gamma-aminobutyric acid A receptor; type: protein-complex assay, Rattus norvegicus
[2] = biological target: GABA-A receptor; anion channel; test: Binding affinity against Diazepam sensitive (DS) Gamma-aminobutyric acid A receptor; type: protein-complex assay, Rattus norvegicus
In short: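 [3H]Ro15-4513 displacement (~2 nM final) on washed cerebellar membranes from adult male Sprague-Dawley rats, ~100 µg tissue, 0.2 M NaCl, 50 mM Tris citrate pH 7.8. DI binding has 10 µM diazepam added. DS binding is total minus DI. Nonspecific binding uses 10 µM Ro15-1788.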

Structure (SMILES) | Ki [1] | IC50 [2]
COc1ccc(-n2nc3c4cc(Cl)ccc4[nH]cc-3c2=O)cc1 | 1.9 nM | –
CCOC(=O)c1ncn2c1CN(C)C(=O)c1cc(OCC)ccc1-2 | 40.9 nM | 7.07 nM
CCc1ncn2c1CN(C)C(=O)c1cc(Cl)ccc1-2 | > 1000 nM | > 500 nM
CC(=O)c1ncn2c1CN(C)C(=O)c1cc(Cl)ccc1-2 | > 1000 nM | > 1000 nM
COc1ccc2ncc3c(=O)n(-c4ccccc4)[nH]c3c2c1 | 47 nM | –
CCN(CC)Cc1ncn2c1CN(C)C(=O)c1cc(Cl)ccc1-2 | > 1000 nM | > 1000 nM
COc1cccc(-n2[nH]c3c(cnc4ccccc43)c2=O)c1 | 26 nM | –
CCOCc1ncn2c1CN(C)C(=O)c1cc(Cl)ccc1-2 | > 1000 nM | > 500 nM
COc1ccc(-n2nc3c4ccc(OC)cc4[nH]cc-3c2=O)cc1 | 10 nM | –
CN1Cc2c(CCl)ncn2-c2ccc(Cl)cc2C1=O | > 1000 nM | > 500 nM
CC(C)N(Cc1ncn2c1CN(C)C(=O)c1cc(Cl)ccc1-2)C(C)C | > 1000 nM | > 1000 nM
COc1ccc(-n2nc3c4ccccc4[nH]cc-3c2=O)cc1 | 9.3 nM | –
O=c1c2cnc3ccc(Cl)cc3c2[nH]n1-c1ccccc1 | 5.1 nM | –
O=C1C2C=Nc3ccccc3C2=NN1c1ccccc1 (configuration not stated) [CGS-8216] | 46 nM | –
CCCCCc1ncn2c1CN(C)C(=O)c1cc(Cl)ccc1-2 | > 1000 nM | > 1000 nM
COCc1ncn2c1CN(C)C(=O)c1cc(Cl)ccc1-2 | > 1000 nM | 514 nM
CCOC(=O)c1ncn2c1CN(C)C(=O)c1cc(OC)ccc1-2 | 23.8 nM | 2.47 nM
CN1Cc2c(CO)ncn2-c2ccc(Cl)cc2C1=O | > 1000 nM | > 1000 nM
COc1ccc2c(c1)ncc1c(=O)n(-c3ccccc3)[nH]c12 | 1.9 nM | –
CCCCC(=O)c1ncn2c1CN(C)C(=O)c1cc(Cl)ccc1-2 | > 1000 nM | > 500 nM
